Data set [1] relates to 1321-N1. Description: Induction of NGF secretion in human 1321N1 cells at 19.6 uM after 48 hrs. Type of data set: functional, cell-based.
In a further data set the test system is 1321N1 (Homo sapiens). Description: Cytotoxicity against human 1321N1 cells assessed as induction of cell death measured after 24 hrs. Particulars: pooled result: one value given for 2 cell lines, strains, targets or settings.
In data set [2] the test system is 1321-N1. Description: Induction of NGF secretion in human 1321N1 cells at 57.8 uM after 48 hrs. Type of data set: functional, cell-based.
For data set [3], the system named is PC-12. Description: Intrinsic neurotrophic activity in rat PC12 cells in conditioned 1321N1 culture medium assessed as neurite outgrowth at 57.8 uM measured after 48 hrs by light microscopy method. Type of data set: functional, cell-based.
A short description of data set [4]: Upregulation of NGF expression in human 1321N1 cells at 57.8 uM measured after 6 hrs by semiquantitative RT-PCR analysis relative to DMSO-control. Format: functional, cell-based. The procedure, abridged:
(§1)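 1321N1 astrocytes were grown to confluence on 3.5 cm plates and switched to serum-free DMEM 24 h before compound addition. Primers were specific for GAPDH, NGF (189 bp) and BDNF (101 bp). PCR programs: GAPDH 20 cycles at 60 °C annealing; NGF 30 cycles at 61 °C; BDNF 30 cycles at 58 °C. Products were run on 1% or 2% agarose, with GAPDH as loading control and identity confirmed by sequencing. n = 3 independent experiments.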

Data set [5] in a line: Upregulation of NGF expression in human 1321N1 cells at 68.9 uM measured after 6 hrs by semiquantitative RT-PCR analysis relative to DMSO-control. Format: functional, cell-based. The procedure, abridged:
as §1

Data set [6] in a line: Antifungal activity against Mucor plumbeus MUCL 49355 measured after 20 to 24 hrs by serial dilution assay. Type of data set: functional.
Data set [7] in a line: Cytotoxicity against HUVEC measured after 5 days by MTT assay. Type of data set: functional, cell-based. Particulars: Homo sapiens, 120 h. In general terms: Tetrazolium dyes change colour on reduction, which living cells bring about.
The nature of data set [8]: Cytotoxicity against human MCF7 cells measured after 5 days by MTT assay. Type of data set: functional, cell-based. Particulars: MCF7, 120 h. The procedure, abridged: (§2)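 Compounds added from 30 μg/mL methanol stocks by serial dilution in 96-well plates. L929 was cultured in DMEM, MCF-7 and KB-3-1 in RPMI-1640, all with 10% FCS, 5% CO2, 37 °C, 5 days. Methanol was the negative control and epothilone A the positive control. IC50 values were derived from the dilution series.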

Data set [9] can be described thus: Cytotoxicity against human KB-3-1cells measured after 5 days by MTT assay. Type of data set: functional, cell-based. Particulars: KB 3-1, 120 h. The procedure, abridged:
as §2

Data set [10] in a line: Cytotoxicity against mouse L929 cells measured after 5 days by MTT assay. Type of data set: functional, cell-based. Particulars: L929, 120 h. The procedure, abridged: as §2
The nature of data set [11]: Increase in BDNF expression in human 1321N1 cells at 68.9 uM measured after 6 hrs by semiquantitative RT-PCR analysis relative to DMSO-control. Type of data set: functional. The procedure, abridged: as §1
Data set [12] concerns PC-12. Description: Intrinsic neurotrophic activity in rat PC12 cells in conditioned 1321N1 culture medium assessed as neurite outgrowth at 19.6 uM measured after 48 hrs by light microscopy method. Format: functional, cell-based.
Data set [13] in a line: Upregulation of NGF expression in human 1321N1 cells at 19.6 uM measured after 6 hrs by semiquantitative RT-PCR analysis relative to DMSO-control. Format: functional, cell-based. The procedure, abridged:
as §1

Data set [14] in a line: Increase in BDNF expression in human 1321N1 cells at 19.6 uM measured after 6 hrs by semiquantitative RT-PCR analysis relative to DMSO-control. Format: functional. The procedure, abridged: as §1

Consider three compounds from ChEMBL document CHEMBL3867454, “Corallocins A-C, Nerve Growth and Brain-Derived Neurotrophic Factor Inducing Metabolites from the Mushroom Hericium coralloides” (J Nat Prod, 2016).

One may read the MIC as the least concentration at which growth counts as inhibited. Higher therefore signals a less susceptible organism. What is called IC50 is the concentration at which inhibition is half-maximal. Higher therefore signals lower potency.

Structures are written as SMILES. ≈ marks a conversion by molar mass, not a printed value. Calls of active or inactive are those of the source. The calls are words filed in the database; no cut-off is given here.

For `COc1cc2c(c(O)c1C/C=C(\C)CC/C=C(\C)C(=O)O)COC2=O`, the result in the data set with 1321-N1 [1], with 1321-N1 [2] and in the data set with PC-12 [3] was Active. For the same compound, the MNTC at 24 h in the data set with 1321N1 (Homo sapiens) was 57.8 µM. Also, in [4], the fold change (FC) was found to be 3.
In the case of `COc1cc2c(c(O)c1C/C=C(\C)CCC=C(C)C)CN(CCc1ccc(O)cc1)C2=O`, the MNTC at 24 h with 1321N1 (Homo sapiens) is 68.9 µM. In addition, the results for the fold change (FC) in data set [5] and in [11] were 2 and 1.5, respectively. The compound further came in with an MIC in data set [6] of 57.4 µM (≈ 25 µg/mL). The IC50 worked out at 2.1 µM in data set [7], 9.2 µM in data set [8], 11.5 µM in data set [9] and 14.7 µM in data set [10].
On to `COc1cc2c(c(O)c1C/C=C(\C)CCC=C(C)C)CN(CCc1c[nH]c3ccccc13)C2=O`, for which the outcome with 1321-N1 [1], in the data set on PC-12 [12] and in the data set on 1321-N1 [2] was Active. Further, the MNTC at 24 h in the data set on 1321N1 (Homo sapiens) came out at 19.6 µM. Besides, the fold change (FC) in data set [13] stood at 5; in data set [14], 1.9.
